The values below come from ChEMBL document CHEMBL1926589, “2-Anilinonicotinyl linked 2-aminobenzothiazoles and [1,2,4]triazolo[1,5-b] [1,2,4]benzothiadiazine conjugates as potential mitochondrial apoptotic inducers” (Bioorg Med Chem, 2011).

In one data set the test system is A549. As to the kind of experiment: Growth inhibition of human A549 cells at 10 uM by sulforhodamine B assay. Type of data set: functional. The following applies: read-out: GI. Put shortly:
(§1)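 Single-dose 10 µM screen by sulforhodamine B assay, reported as percent inhibition of cell proliferation. Cells grown in medium with 10% heat-inactivated FBS at 37 °C, 5% CO2, and treated at about 70% confluence or in log phase. Compounds dissolved in DMSO; controls received vehicle (<0.5% v/v).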
For orientation: The SRB assay estimates cell density from bound dye.

Data set [1] relates to HL-60. As to the kind of experiment: Inhibition of Bcl-2 expression in human HL60 cells at 1 uM after 24 hrs by Western blotting. The class given is functional, cell-based. Put shortly:
(§2)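 HL-60 cells treated 24 h and lysed in RIPA buffer on ice; protein measured by Bradford against a BSA standard. 50 µg resolved by SDS-PAGE and transferred to PVDF, blocked in 5% milk/TBST, then primary antibodies 1:1000 for 2 h and HRP secondary 1:1000 for 1 h. ECL detection with β-actin as loading control; bands quantified by densitometry.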

In data set [2] the test system is HL-60. Kind of data set: Induction of apoptosis in human HL60 cells assessed as decrease in mitochondrial membrane potential at 1 uM after 24 hrs using rhodamine 123 staining by flow cytometry. The class given is functional. Also noted: scale not given: the % may be the effect or the level left. Put shortly:
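HL-60 cells (1 x 10^5 per 1.5 mL) treated 24 h, then stained with rhodamine-123 (5 µg/mL final) for 1 h. Washed, and propidium iodide (5 µg/mL) added just before reading. FL-1 fluorescence from 10,000 events; percentage of low Rh-123 cells taken as loss of membrane potential. Mean ± SD, n=3.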
In general terms: Flow cytometry measures light scatter and fluorescence of single cells or particles in a stream.

Data set [3] in a line: Therapeutic ratio of IC50 for african green monkey CV1 cells to IC50 for human HL60 cells. Type of data set: ADME, cell-based, HL-60. Particulars: CV1 cells and HL60 cells, read-out: Ratio IC50.
For data set [4], the system named is HL-60. Kind of data set: Induction of apoptosis in human HL60 cells assessed as DNA ladder formation at 1 uM after 24 hrs by agarose gel electrophoresis. The class given is functional, cell-based. Put shortly:
(§3)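 Cells treated 24 h, then 2 x 10^6 cells lysed (Triton X-100 buffer, pH 8.0) with RNase at 37 °C for 90 min and proteinase-K at 50 °C for 1 h. DNA phenol/chloroform-extracted and ethanol-precipitated, then run on 1.8% agarose at 50 V for 1.5 h in TAE. Ladders viewed under UV.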

The subject of another data set is SW-620. Kind of data set: Growth inhibition of human SW620 cells at 10 uM by sulforhodamine B assay. Type of data set: functional. Particulars: read-out: GI. In outline:
as §1

Data set [5] has as its system HL-60. Kind of data set: Induction of apoptosis in human HL60 cells assessed as formation of apoptotic bodies at 1 uM after 24 hrs by scanning electron microscopy. Type of data set: functional, cell-based. In outline:
(§4)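 HL-60 cells at 2 x 10^5/ml in 10% FCS medium exposed to 0.5 or 1 µM for 6–48 h; DMSO vehicle controls. Cells fixed in 2.5% glutaraldehyde in 0.1 M phosphate (pH 7.2) at 4 °C for 1 h, post-fixed in 1% OsO4 and ethanol-dehydrated. Critical-point dried, gold-coated, and imaged by SEM at 40 kV.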

Data set [6] concerns HL-60. Kind of data set: Induction of apoptosis in human HL60 cells assessed as increase of reactive oxygen species level at 1 uM after 24 hrs using DCFH-DA fluorescent dye based flow cytometric analysis relative to control. The class given is functional. In outline:
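HL-60 cells (1 x 10^5 per 1.5 mL) treated 24 h, then loaded with 10 µM H2DCFDA for 30 min at 37 °C. Washed twice in PBS and read in FL-1 (530 nm). Percentage of DCF-positive cells determined; mean ± SD of three experiments.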

For data set [7], the system named is HL-60. As to the kind of experiment: Induction of apoptosis in human HL60 cells assessed as late apoptotic cells at 1 uM after 24 hrs using Annexin V-FITC and propidium iodide staining by flow cytometry relative to control. The class given is functional. Put shortly:
(§5)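 HL-60 cells (1 x 10^5 per 1.5 mL) treated 24 h, washed twice in PBS and stained in binding buffer with annexin V-FITC and PI. Flow cytometry with FITC in FL-1 (530 nm) and PI in FL-2 (585 nm), using quadrant statistics: lower right taken as apoptotic, upper right as post-apoptotic necrotic. Representative of three independent experiments.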

In data set [8] the test system is HL-60. As to the kind of experiment: Induction of apoptosis in human HL60 cells assessed as caspase8 activation using IETD-AFC as substrate at 1 uM after 24 hrs by fluorimetry relative to control. The class given is functional. In outline: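 HL-60 cells (2 x 10^6) treated 24 h, washed and lysed. Caspase-3, -8 and -9 activities in lysates measured fluorometrically with a commercial caspase fluorescent assay kit. Two independent experiments, each in duplicate.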

The test system of data set [9] is HL-60. Kind of data set: Induction of apoptosis in human HL60 cells assessed as DNA ladder formation at 10 uM after 24 hrs by agarose gel electrophoresis. Type of data set: functional, cell-based. Put shortly:
as §3

Data set [10] has as its system HL-60. As to the kind of experiment: Induction of apoptosis in human HL60 cells assessed as PARP cleavage at 1 uM after 24 hrs by Western blotting. Type of data set: functional, cell-based. In outline:
as §2
For orientation: In western blotting, separated proteins are transferred to a membrane and probed.

Data set [11] relates to HL-60. As to the kind of experiment: Induction of apoptosis in human HL60 cells assessed as decrease in size at 1 uM after 12 hrs by scanning electron microscopy. Type of data set: functional, cell-based. In outline:
as §4

The subject of data set [12] is HL-60. Kind of data set: Induction of apoptosis in human HL60 cells assessed as smoothening of surface at 1 uM after 12 hrs by scanning electron microscopy. Type of data set: functional, cell-based. In outline: as §4
The test system of data set [13] is HL-60. Kind of data set: Induction of apoptosis in human HL60 cells assessed as blebbing of plasma membrane at 1 uM after 12 hrs by scanning electron microscopy. The class given is functional, cell-based. In outline: as §4
The subject of another data set is HCT-15. As to the kind of experiment: Growth inhibition of human HCT15 cells at 10 uM by sulforhodamine B assay. The following applies: read-out: GI. Type of data set: functional. Put shortly:
as §1

For the next data set, the system named is SK-N-SH. Kind of data set: Growth inhibition of human SK-N-SH cells at 10 uM by sulforhodamine B assay. Type of data set: functional. Particulars: read-out: GI. Put shortly:
as §1

In data set [14] the test system is HL-60. As to the kind of experiment: Cell cycle arrest in human HL60 cells assessed as accumulation at sub-G0 phase measuring DNA damage at 1 uM after 24 hrs using propidium iodide staining by flow cytometry (reference value: 1%). Type of data set: functional. In outline:
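HL-60 cells (1 x 10^5 per 1.5 mL) treated 24 h, then fixed in 70% cold ethanol at −20 °C overnight. RNase digestion (400 µg/ml) at 37 °C for 45 min, then propidium iodide (10 µg/ml) for 30 min. Flow cytometry on 10,000 events, FL2-A vs FL2-W, with doublet discrimination. Sub-G0 (hypodiploid) peak taken as apoptotic cells. Mean ± SD of three independent experiments.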

For a further data set, the system named is OVCAR-5. As to the kind of experiment: Growth inhibition of human OVCAR5 cells at 10 uM by sulforhodamine B assay. Type of data set: functional. Particulars: read-out: GI. Put shortly: as §1
The next data set relates to SiHa. As to the kind of experiment: Growth inhibition of human SiHa cells at 10 uM by sulforhodamine B assay. The class given is functional. The following applies: read-out: GI. In outline:
as §1

In a further data set the test system is HEp-2. As to the kind of experiment: Growth inhibition of human Hep2 cells at 10 uM by sulforhodamine B assay. Type of data set: functional. Particulars: read-out: GI. In outline: as §1
Data set [15] deals with HL-60. As to the kind of experiment: Induction of apoptosis in human HL60 cells assessed as non-viable necrotic cells at 1 uM after 24 hrs using Annexin V-FITC and propidium iodide staining by flow cytometry relative to control. Type of data set: functional. Put shortly: as §5
For another data set, the system named is PC-3. As to the kind of experiment: Induction of apoptosis in human PC3 cells assessed as nuclear fragmentation at 1 uM after 24 hrs by DAPI staining-based fluorescence microscopy. The class given is functional, cell-based. In outline: (§6)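 HL-60 or PC-3 cells treated at 1 µM for 24 h. Air-dried smears fixed in methanol at −20 °C for 20 min and stained with DAPI (1 µg/mL) for 20 min at room temperature in the dark. Mounted in 90% glycerol/PBS and examined by fluorescence microscopy for nuclear morphology.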

The test system of data set [16] is HL-60. Kind of data set: Induction of apoptosis in human HL60 cells assessed as nuclear fragmentation at 1 uM after 24 hrs by DAPI staining-based fluorescence microscopy. Type of data set: functional, cell-based. Put shortly: as §6

Calls of active or inactive are those of the source. The calls are words filed in the database; no cut-off is given here. Some results are limits rather than exact numbers.

As for `O=C(Nc1nc2ccc([N+](=O)[O-])cc2s1)c1cccnc1Nc1cc(F)c(F)c(F)c1`, the inhibition of growth at 10 µM amounted to 27% with A549; 70% with SW-620; 62% in the data set on HCT-15; 49% in the data set on SK-N-SH; 52% with OVCAR-5; 70% with SiHa. Besides, the inhibition of growth at 10 µM in the data set on HEp-2 is 0%. Further, the inhibition result in the data set on HL-60 [1] was “inactive”. Moreover, the Activity in the data set with HL-60 [2] is reported as 45%; with HL-60 [7], 8%; with HL-60 [14] it was 94%; in the data set on HL-60 [15] it was 47%. Also, the selectivity ratio in data set [3] is more than 1250. Further, the result in the data set on HL-60 [4], in the data set with HL-60 [5], in the data set on HL-60 [9], in the data set with HL-60 [10], in the data set on HL-60 [11] and in the data set with HL-60 [12] was Active. Also, the result in the data set on HL-60 [13], in the data set with PC-3 and in the data set on HL-60 [16] was Active. Moreover, the result with HL-60 [6] was inactive. In the data set on HL-60 [8], the “fold change (FC)” value turned out to be 2.
